# Compounds with a hit are over-represented: about 1.7% of the library has one in this group of screens.
# LMPTP inh: LMPTP (human) inhibition. P24666. recombinant LMPTP-A, OMFP fluorogenic substrate, fluorescence intensity. inhibition, % at 20 µM. hit rate 0.22% among 360,000. AID 651560;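 active means compounds that cut the enzyme signal by at least half of the control window in the single-dose screen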;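 further: plate controls were DMSO wells with enzyme plus substrate for no effect and substrate without enzyme for full effect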
# Target sequence (P24666 whole entry, looked up): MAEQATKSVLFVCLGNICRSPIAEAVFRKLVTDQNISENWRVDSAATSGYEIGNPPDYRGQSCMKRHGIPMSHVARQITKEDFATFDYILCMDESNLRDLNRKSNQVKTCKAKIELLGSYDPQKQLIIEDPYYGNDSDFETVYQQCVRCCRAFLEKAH
#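 Test system – LMPTP-A phosphatase enzyme · Quantity – 0.625 nM LMPTP-A final · Reagent – OMFP substrate, 400 µM final · Dosing – one test concentration per compound, 20 µM, with 3% DMSO overall · Timing – 50 min enzyme reaction at room temperature, protected from light · Detection – fluorescence intensity · Controls – substrate-only low control, DMSO enzyme-plus-substrate high control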
# STEP block: STEP (human) phosphatase inhibition. P54829. recombinant STEP, OMFP fluorogenic substrate, fluorescence. inhibition, % at 20 µM. hit rate 0.25% among 360,000;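 active means inhibition at 20 µM, scaled per plate between control wells, above about 37%, limit read from the data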;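 further: 0% = DMSO with enzyme and substrate and 100% = substrate only without enzyme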
#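 material = STEP tyrosine phosphatase | reagent = fluorogenic phosphatase substrate OMFP at 25 µM final | doses = single compound dose of 20 µM, 1% DMSO final | schedule = 20 min reaction, room temperature, in the dark | measured by = fluorescence, 480/540 nm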
# SUMO1-SIM PPI: alters human SUMO1 binding to SIM partners | P63165 | SUMO1 binding to a labelled peptide, TR-FRET, 1 h | inhibition, % at 20 µM | hit rate 0.33% among 360,000 | AID 602429; in the data active means inhibition above about 37%
# Target sequence (P63165 whole entry, looked up): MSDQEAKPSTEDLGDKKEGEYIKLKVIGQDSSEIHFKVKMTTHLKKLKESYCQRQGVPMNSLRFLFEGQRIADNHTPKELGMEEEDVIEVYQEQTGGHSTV
# Casp6 inh: caspase-6 (human) enzyme inhibition | hit rate 0.53% among 350,000 | inhibition, % at 12.5 µM | P55212 | purified caspase-6, Z-VEID-R110 cleavage fluorescence;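 active means mean inhibition across replicates at least about 35%, with every replicate also reaching that limit, limit read from the data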;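 further: 0% = median of neutral control wells and 100% = no fluorescence left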
# Scp1 inh: inhibitors of human Scp-1 phosphatase; Recombinant Scp1, phosphopeptide, malachite green phosphate absorbance; inhibition, % at 20 µM; hit rate 0.88% among 340,000; AID 493091;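 active means inhibition above about 50% at 20 µM, limit read from the data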;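 further: plate controls were DMSO wells with enzyme for no effect and wells lacking enzyme for full effect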
# Target sequence (Q9GZU7 76-261 limits assumed): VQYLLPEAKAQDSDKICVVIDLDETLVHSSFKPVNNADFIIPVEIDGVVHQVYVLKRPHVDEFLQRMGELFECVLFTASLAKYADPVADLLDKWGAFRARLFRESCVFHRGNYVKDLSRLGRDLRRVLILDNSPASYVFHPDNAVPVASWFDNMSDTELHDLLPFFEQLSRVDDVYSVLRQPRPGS
#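 Material – SCP-1 phosphatase catalytic domain, residues 76-261 · Buffer or medium – Acidic Tris acetate buffer with magnesium and detergent · Also added – Phospho 17-mer peptide substrate · Compound – single 20 µM dose, 1% DMSO · Times – 45 min room-temperature reaction, 5 min colour, 30 min stabiliser · Technique – Phosphate-binding colour reagent, absorbance read at 630 nm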
# DNMT1 inh: inhibitors of human DNMT1; AID 588458; P26358; hit rate 0.83% among 360,000; DNMT1 molecular beacon, Hinp1I cleavage, fluorescence; inhibition (reported as % activation of signal), % at 10 µM; in the data active means inhibition above about 50%
# * = called active by the depositor; . = not tested or not shown.
SMILES,LMPTP inh,STEP block,SUMO1-SIM PPI,Casp6 inh,Scp1 inh,DNMT1 inh
COc1ccc(C(=O)O/N=C(\N)c2ccccc2)cc1OC,1.7,0.9,9.7,-1.9,-9.1,2.1
CCCCCCSc1ccc(-c2nc3ccc(C)cn3c2NCCCC)cc1OC,5.6,.,-2.5,0.8,.,.
Cc1[nH]n(-c2ccccc2)c(=S)c1C=Nc1ccc([N+](=O)[O-])cc1,-1.8,-4.4,-6.8,-20.3,74.3*,5.9
Cc1ccc(N2C(=O)N(c3ccc(C)cc3)C3CS(=O)(=O)CC32)cc1 (stereo unspecified),-1.2,-4.3,-0.3,-1.3,-14.1,0.9
COc1cccc(-c2csc3nnc(SCC(=O)c4ccc(NC(C)=O)cc4)n23)c1,0.4,3.4,42.6*,-1.2,-2.0,-0.4
COc1cc(/C=N/NC(=O)c2ccc(O)cc2)ccc1OCC(=O)Nc1cccc([N+](=O)[O-])c1,-1.0,7.6,92.7*,-0.6,3.8,4.0
CC1(C)C2CC[C@]3(C)[C@H](C(=O)C=C4[C@@H]5C[C@@](C)(C(=O)O)CC[C@]5(C)CC[C@]43C)[C@@]2(C)CC[C@@H]1O[C@H]1O[C@H](C(=O)O)[C@@H](O)[C@H](O)[C@H]1O[C@@H]1O[C@H](C(=O)O)[C@@H](O)[C@H](O)[C@H]1O (stereo partly specified),-2.0,-1.8,40.9*,7.3,.,1.4
N=C1S/C(=C\c2ccc(-c3ccccc3C(=O)O)o2)C(=O)N1c1ccc2c(c1)OCO2,10.6,0.9,24.6,20.2,52.9*,44.2
CCCC#Cc1cnc2c(c1)C(=O)N([C@@H](C)CO)C[C@H](C)[C@H](CN(C)C(=O)c1ccc3c(c1)OCO3)O2,.,.,.,1.0,.,.
Cc1ccc2oc(C(=O)N(Cc3ccc(N(C)C)cc3)C3CCS(=O)(=O)C3)c(C)c2c1 (stereo unspecified),1.3,0.0,1.6,58.6*,-6.7,-0.9
CCOc1cc(CNCc2ccccc2)ccc1OCc1ccc(Cl)cc1,-0.1,0.8,-5.1,-0.3,7.4,0.3
O=C(Nc1ccc(-c2nc3ccccc3[nH]2)cc1)c1ccc2c(c1)OCO2,7.3,4.9,41.6*,-1.0,0.5,18.0
Cc1ccc(C)c(SCC(=O)N(C)CC(=O)Nc2ccc(N3CCOCC3)cc2)c1,-0.1,-1.0,1.9,3.3,-4.8,2.1
C[C@](N)(Cc1ccc(O)c(O)c1)C(=O)O,5.8,0.3,0.1,87.1*,-1.2,6.3
CN(C(=O)COC(=O)c1ccc(S(=O)(=O)N2CCOCC2)cc1)C1CCCCC1,-1.6,-0.7,4.3,1.1,-5.2,-1.5
O=[N+]([O-])c1cc(CN2CCOCC2)c2cccnc2c1O,.,.,.,.,65.7*,.
CNc1c(N=Cc2cccnc2)c(=O)n(C)c(=O)n1C,-1.8,-1.1,1.8,.,1.4,4.2
C/C(=N\NS(=O)(=O)c1ccc(Cl)c([N+](=O)[O-])c1)c1ccc(C)o1,54.6*,1.0,-3.1,.,-2.2,23.0
CCOC(=O)C1=C(COC(=O)c2ccc([N+](=O)[O-])s2)NC(=O)NC1C (stereo unspecified),1.1,-0.8,38.1,89.4*,-6.5,22.9
O=C(CCN1C(=O)c2cccc3cccc(c23)C1=O)NCc1cccnc1,-1.2,-0.8,-18.3,-0.6,-4.6,1.8
COC(=O)c1ccc(NC(=O)CCN2CCN(CCC(=O)Nc3ccc(C(=O)OC)cc3)CC2)cc1,-1.9,8.9,13.9,.,-5.6,-2.0
CN(C)CCNc1ccc2nnn3c4ccc(O)cc4c(=O)c1c23,-2.0,-0.6,-92.7,3.2,-13.3,52.6*
CCC(=O)N(C1=C(NC(C)C)C(=O)c2ccccc2C1=O)C(C)C,-0.1,-3.6,-24.2,43.7*,-1.1,-2.9
O=[N+]([O-])c1cc(Cl)c(O)c2ncccc12,25.4,5.5,-25.0,.,-9.3,-13.1
COc1ccc(-c2cc(N)n(S(=O)(=O)Cc3ccccc3)n2)c(OC)c1,0.6,0.8,-2.1,0.2,-6.6,3.9
SMILES,LMPTP inh,STEP block,SUMO1-SIM PPI,Casp6 inh,Scp1 inh,DNMT1 inh
Cc1cc(=O)oc2cc(OCc3ccc(C(=O)OCC(=O)NC4CCS(=O)(=O)C4)cc3)ccc12 (stereo unspecified),13.2,5.6,56.9*,13.9,49.8,19.6
CC(C)Cc1ccc(CN2C(C)C(=O)N(Cc3cn(Cc4ccco4)nn3)CCS2(=O)=O)cc1 (stereo unspecified),2.5,-0.4,9.1,45.6*,.,0.3
CCOc1ccc(CCNC(=O)CN2C(=O)NC3(CCCCCC3)C2=O)cc1OCC,-1.2,0.9,47.6*,0.9,-6.5,1.8
CCS(=O)(=O)N1CCC(C(=O)NCc2ccc3c(c2)OCO3)CC1,-1.1,-0.2,-0.9,-2.9,-5.7,-0.1
O=C(Cn1nc(-c2ccc3c(c2)OCCO3)ccc1=O)Nc1ccc(-n2cnnn2)cc1,1.7,-1.0,-0.7,-1.4,-8.3,-3.4
O=C(CN1C(=O)/C(=C2\SC(=S)N(CCS(=O)(=O)O)C2=O)c2ccccc21)Nc1cccc(Br)c1,82.6*,97.9*,17.0,14.5,101.3*,13.9
Cc1cc(F)ccc1S(=O)(=O)N1CCCOC1CNC(=O)C(=O)NCc1ccccn1 (stereo unspecified),0.2,-0.3,22.2,-1.7,-6.0,1.7
CCN1C(=O)/C(=C2\SC(=S)N(CCCOC)C2=O)c2ccccc21,1.9,1.3,-1.2,.,-5.6,3.3
O=C(N/C(=C\c1ccccc1)C(=O)N1CCCCC1)c1ccc(Br)o1,-0.3,1.5,-2.3,0.1,-2.0,4.3
c1ccc(CN2CCC(Nc3nc(-c4ccccc4)nc4ccccc34)CC2)cc1,80.0*,-0.5,2.8,.,-4.1,15.0
CCCn1nnnc1NCc1ccc(N2CCCC2)cc1,40.1,1.5,-1.7,.,-2.5,20.5
CCCn1c(=O)c(C(=O)NCc2ccccc2)c(O)c2ccccc21,2.3,-0.2,6.4,-1.3,-14.6,0.5
O=C(COc1c(Br)cc(Br)c2cccnc12)Nc1ccccc1F,9.0,3.2,47.1*,-0.2,-10.6,32.9
Nc1ccc2c(c1Cl)C(=O)c1ccc(N)c(Cl)c1C2=O,82.3*,98.6*,109.3*,6.6,89.7*,80.8*
CCOC(=O)[C@@H]1[C@H]2COc3cc(OC)ccc3[C@H]2N2C(=O)N(c3cccc(F)c3)C(=O)[C@]12C,-1.3,3.0,1.0,51.4*,-14.5,-2.7
c1ccc2c(NCC3CCCO3)nc(N3CCOCC3)nc2c1 (stereo unspecified),9.6,-1.5,0.7,-5.9,-4.1,-0.2
COc1ccc(S(=O)(=O)N(CC(=O)Nc2ccc(S(=O)(=O)N3CCOCC3)cc2)Cc2ccc(F)cc2)cc1,1.5,-0.6,-0.6,.,-14.0,-7.7
O=C1NC2=C(C(=O)CCC2)C(c2cccc([N+](=O)[O-])c2)N1 (stereo unspecified),-1.0,-2.4,-13.6,38.5*,-4.7,-1.3
CCCCOc1ccc(C(=O)OCC(=O)N2CCOCC2)cc1,-1.6,-2.7,3.2,61.4*,8.1,-1.7
O=c1/c(=C\c2cc([N+](=O)[O-])cc([N+](=O)[O-])c2O)sc2nc3ccccc3n12,9.1,35.4,26.9,.,80.3*,18.3
O=C(CC(SCCO)c1ccc2c(c1)OCO2)c1ccco1 (stereo unspecified),-2.6,-1.7,-10.0,.,7.1,1.3
Cc1ccccc1-c1cc2nc(C)c(Cl)c(=O)n2[nH]1,0.3,-3.8,24.9,1.4,-9.8,0.1
O=C(C1CCCN(S(=O)(=O)c2ccccc2)C1)N1CCCCCC1 (stereo unspecified),-1.1,-0.2,3.7,.,0.6,2.3

# From PubChem
